Results from the RNAGym collection of RNA variant scans (doi:10.1126/science.aae0568).
This sample holds only a part of the variants without activity.

B1: tRNA (parent)
chain: GUUCCGUUGGCGUAAUGGUAACGCGUCUCCCUCCUAAGGAGAAGACUGCGGGUUCGAGUCCCGUACGGAACG

Variants of: B1
Experiment: yeast fitness relative to wild type (ratio to wild type); higher = fitter; tRNA-Arg(CCU), competitive growth, 37 C, YPD
Procedure, shortened: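 Gene amplicons from the start population and from each of six end populations were read by 100-nucleotide paired-end sequencing. Those end populations came from pooled Saccharomyces cerevisiae strains carrying tRNA-Arg(CCU) gene variants at the native locus, competed in YPD at 37°C for 24 hours. Fitness relative to wild type was worked out from changes in genotype frequencies. Genotypes needed ≥ 100 starting reads, and estimates < 0.5 were set to 0.5.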

Variant	yeast fitness
GUUCCGUUGGCGUGAUGGUAACGCGUCUCACUCAUAAGGAGACGACUGCGGGUUCGAGUCCUAUACGGAACG [A14G C30A C34A A43C C62U G63A]	≤ 0.5
GUUCCGUUGGCGUGAUGGUAAUGCGUCUCCCUCUUAAGGAGAAGACUGCGGGUUAGAGUCCCGUACGGAACG [A14G C22U C34U C55A]	0.583
GUUCCGUUGGCGUGAUGGUAACGCGUCUGCUUCCUAAGGAGAAGACUGCGGGUUUGAGUCCCGUACGGCACG [A14G C29G C31U C55U A69C]	≤ 0.5
GUUCCGUUGGCGUGAUGGUAACGCGUCUUCCUCCUAAGGAGAAGUCUGCGGGUUCGAGUCCCGUACGGAACG [A14G C29U A45U]	0.626
GUUCCGUUGGCGUGAUGGUAACGCGUCUCCGUCCUAUGGAGAAGACUGCGGGUUCGAGUCCCGUACGGAACG [A14G C31G A37U]	0.533
GUUCCGUUGGCGUGAUGGUAACGCGUUUCCCUUCCAAGGAGAAGACUGCGGGUUCGAGUCCCGUACGGAACG [A14G C27U C33U U35C]	≤ 0.5
GUUCCGUUGGCGUGAUGGUAACGCGUCUCCGUCCUAAGGAGAAGUCUGCGGGUUCGAGUCCUGUACGGAACG [A14G C31G A45U C62U]	0.669
GUUCCGUUGGCGUGAUGGUAACGCGUCUCGCUCCUAAGGAGUAGGCUGCGGGUUCGAGUCCCGUACGGUACG [A14G C30G A42U A45G A69U]	≤ 0.5
GUUCCGUUGGCGUGAUGGUAACGCGUAUCCCUCCUACGGAGAAAACUGCGGGUUCGAGUCCCGUACGGAACG [A14G C27A A37C G44A]	0.563
GUUCCGUUGGCGUGAUGGUAAUGCGUCUCCCUGCUAAGGAGAAGACUGCGGGUUCGAGUCCCGUACGGAACG [A14G C22U C33G]	≤ 0.5
GUUCCGUUGGCGUGAUGGUAACGAGAGUCCCCCCUAAGGAGAAGACUGCGGGUUCGAGUUCCGUACGGAACG [A14G C24A U26A C27G U32C C60U]	≤ 0.5
GUUCCGUUGGCGUGAUGGUAACGCGUCUGCCUCCUAAGGAGAAGACGGCGGGUUCGAAUCCCGUACGGAACG [A14G C29G U47G G58A]	≤ 0.5
GUUCCGUUGGCGUGAUGGUAACGCGUCUCUCUCCUAAGGAGAAGAUUGCAGGUUCGAGUCCCGUACGGAACG [A14G C30U C46U G50A]	0.602
GUUCCGUUGGCGUGAUGGUAACGCGUCUACCUCCUAAGGAGAAGACUGCGGGUUCGAGUCCCGUACGGAACG [A14G C29A]	0.581
GUUCCGUUGGCGUGAUGGUAACGCGUCUCCGUCCUAUGGAGAAGACUGCGGGUUCGAGUCCCGUUCGGAACG [A14G C31G A37U A65U]	0.529
GUUCCGUUGGCGUGAUGGUAACGCGUUUCCCUCCUAAGGAGAAGACUGCGGGUUAGAGUCCCGUACGGAACG [A14G C27U C55A]	0.56
GUUCCGUUGGCGUGAUGGUAACGUGUCUCCCUCCUCAGGAGAUGACUGCGGGUUCGAGUCCCGUACGGUACG [A14G C24U A36C A43U A69U]	≤ 0.5
GUUCCGUUGGCGUGAUGGUAACGCGUCUCACUCCUAAGGAGAAGGCUGCGGGUUCGAGUGCCGUACGGAACG [A14G C30A A45G C60G]	0.668
GUUCCGUUGGCGUGAUGGUAACGCGUCUCUCUCCUAAGGAGACGACUGCGGAUUCGAGUCCCGUACGGAACG [A14G C30U A43C G52A]	≤ 0.5

Variant	yeast fitness
GUUCCGUUGGCGUGAUGGUAACGGAUCUCCCUCCUAAGGAGAGGACUGAGGGUUCGAGUCCCGUACGGAACG [A14G C24G G25A A43G C49A]	≤ 0.5
GUUCCGUUGGCGUGAUGGUAACGCGUCUCGCUCCUCAGGAGAAGACUGCGGGUUCGAGUCCCGUACGGAACG [A14G C30G A36C]	0.525
GUUCCGUUGGCGUGAUGGUAAUGCGUCUCCCUCCUAAGGAGAAGAGUGCGGGUUCGAGUGCCGUACGGAACG [A14G C22U C46G C60G]	≤ 0.5
GUUCCGUUGGCGUGAUGGUAACGCGUGUCCCUCCUAGGGAGAAGACUGCGGGUUCGAGGCCCGUACGGAACG [A14G C27G A37G U59G]	≤ 0.5
GUUCCGUUGGCGUGAUGGUAACGCGUCUUCCUCCUAAGGAGAAGACUGCGGGUUCGAGUCCUGUACGGAUCG [A14G C29U C62U A70U]	0.536
GUUCCGUUGGCGUGAUGGUAAGGCGUCUCCCUCCGAAGGCGAAGACUGCGGGUUCGAGUCCCGUACGGAUCG [A14G C22G U35G A40C A70U]	≤ 0.5
GUUCCGUUGGCGUGAUGGUAAGGCGUCUCCCUUCUAAGGAGAAGACUGCGGGUUCGAAUACCGUACGGAACG [A14G C22G C33U G58A C60A]	0.51
GUUCCGUUGGCGUGAUGGUAACGUGUCUCCCUCCUAAGGAGAAGACUGCGAGUUCGAGUCCCGUACGGAACG [A14G C24U G51A]	≤ 0.5
GUUCCGUUGGCGUGAUGGUAACGUGUCUCCCUCCUAAGGAGAAGCCUGCGUGUUCGAGCCCCGUACGGAACG [A14G C24U A45C G51U U59C]	≤ 0.5
GUUCCGUUGGCGUGAUGGUAACGCGUCUUCCUCCUAAGGAAAAGACUGCGGGUUCGAGUCCCAUACGGAACG [A14G C29U G41A G63A]	≤ 0.5
GUUCCGUUGGCGUGAUGGUAACGCGUCUUCCUCCUAAGGAAAAGACUGCGGGUGCGAGUCCCGUACGGUACG [A14G C29U G41A U54G A69U]	0.621
GUUCCGUUGGCGUGAUGGUAACGCGUCUCCAUCCUAAGGAGAAGACCGCGGGUUCGAGUCCCGUACGGAUCG [A14G C31A U47C A70U]	≤ 0.5
GUUCCGUUGGCGUGAUGGUAACGCGUUUCCCUCCUAAGGAGAAGACUGCGGGUUCGAGUCCCGUACGGAACG [A14G C27U]	0.974
GUUCCGUUGGCGUGAUGGUAACGCGUAUCCCUCCUAAGGAGAAGACUGCGGGUUCGAGUCCCGUACGGAACG [A14G C27A]	0.916
GUUCCGUUGGCGUGAUGGUAACGCGUCUGCCUCCUAAGGAGAUGAUUGCGGGUUCGAGUCCCGUACGGAACG [A14G C29G A43U C46U]	≤ 0.5
GUUCCGUUGGCGUGAUGGUAACGGGUCUCCCUCCUCAGGAGAAGACUGCGGGUUCGAGUCCCGUACGGACCG [A14G C24G A36C A70C]	≤ 0.5
GUUCCGUUGGCGUGAUGGUAACGGCUAUCCCUCCUAAGGCGAAGACUGCGAGUUCGAGUCCCGUACGGAACG [A14G C24G G25C C27A A40C G51A]	≤ 0.5
GUUCCGUUGGCGUGAUGGUAACGCGUCUCCGUCCUAAGGAGAAGGCUGCGGGUUCUAGUCCCGUACGGAACG [A14G C31G A45G G56U]	≤ 0.5
GUUCCGUUGGCGUGAUGGUAACGCGUCUCGCUCCUCAGGAGAAGACUGCGGGUUCGAGUCCCGUACGGUACG [A14G C30G A36C A69U]	≤ 0.5
